A selection: hits, their analogues and other compounds. The true share with any hit is near 2.1%.
MsrA inhibitor = bovine MsrA enzyme inhibitors, primary screen, biochemical, absorbance, HTS; Methionine sulfoxide reductase A (Bos taurus); AID 651718, 2012; purified bovine MsrA, absorbance read-out; hit rate 0.75% among 360,000; inhibition, % at 15.5 µM; in the data active = inhibition above about 4.5%;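 note: 0% = vehicle wells with enzyme and 100% = reference inhibitor wells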
IMP-1 inh = IMP-1 metallo-beta-lactamase inhibitors, primary screen, biochemical, epi-absorbance readout, Pseudomonas aeruginosa enzyme | AID 1556, 2009 | purified IMP-1, nitrocefin hydrolysis, epi-absorbance fluorescence | metallo-beta-lactamase IMP-1 (Pseudomonas aeruginosa) | hit rate 0.45% among 290,000 | inhibition, % at 5.6 µM;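 active = inhibition above the mean plus 3 SD of all compounds in the same screening run, cut at about 4.5% in these data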;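 note: 0% = IMP-1 with DMSO and 100% = DMSO wells lacking enzyme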
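Assay system: purified IMP-1; Quantity: IMP-1 0.2 nM before substrate addition; Medium: HEPES buffer pH 7.1 with ZnSO4 and Brij 35; Incubation: 15 min enzyme–compound preincubation, then 25 min nitrocefin reaction, 25 °C; Signal: fluorescence quenching readout, ex 480/em 530 nm; Controls: DMSO with and without IMP-1; Repeats: singlicate testing.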
PKA-R2B act = activators of PKA-R2B holoenzyme, primary screen, biochemical, fluorescence polarization, Cy5-IP20, human. cAMP-dependent protein kinase catalytic subunit beta (Homo sapiens) + cAMP-dependent …. PKA-R2B holoenzyme dissociation; R2B truncated from residue 108, S112A mutant; 0% DMSO only, 100% 113 µM cGMP. activation, % at 11.4 µM. hit rate 0.079% among 340,000;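 active = activation above a cutoff set at the mean over all compounds plus 3 SD, cut at about 18% in these data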;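 note: higher means more holoenzyme dissociation and a rise in polarization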
VIM-2 inhibitor = VIM-2 metallo-beta-lactamase inhibitors, primary screen, biochemical, epi-absorbance readout, Pseudomonas aeruginosa enzyme | purified VIM-2, nitrocefin hydrolysis, epi-absorbance fluorescence | AID 1527, 2009 | hit rate 0.89% among 290,000 | inhibition, % at 5.6 µM;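 active = inhibition above the mean of all tested compounds plus 3 SD, cutoff set per screening run, cut at about 7.5% in these data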;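 note: red hydrolysis product quenches plate fluorescence so inhibitors raise well fluorescence; 0% = enzyme with DMSO and 100% = DMSO without enzyme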
bovine MsrA act = bovine MsrA enzyme activators, primary screen, biochemical, absorbance, HTS | activation, % at 10.6 µM | Methionine sulfoxide reductase A (Bos taurus) | purified bovine MsrA, absorbance read-out | hit rate 0.3% among 360,000 | AID 602163, 2012; in the data active = activation above about 7.5%;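 note: 0% = vehicle and 100% = reference activator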
PKA-R1A act = activators of PKA-R1A holoenzyme, primary screen, biochemical, fluorescence polarization, Cy5-IP20, bovine R1A, mouse PKAc | activation, % at 11.4 µM | PKA-R1A dissociation; scaled: DMSO 0%, 113 µM cGMP 100% | cAMP-dependent protein kinase type I-alpha regulatory subunit (Bos taurus) + … | hit rate 0.083% among 340,000;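 active = percent activation above the mean of all tested compounds plus 3 SD, cut at about 19% in these data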;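 note: higher means more PKAc released from R1A so a rise in polarization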
R1A FP artifact = FP signal interference without PKA proteins, confirmation, artefact control for PKA-R1A activator project, biochemical, fluorescence polarization, triplicate | shares compounds with PKA-R1A act | Cy5-IP20 peptide alone, fluorescence polarization artifact counterscreen | activation, % at 11.4 µM | hit rate 7% among 280;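 active = mean activation over triplicate runs exceeds the adjusted cutoff derived for the parent primary screen, cut at about 19% in these data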;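 note: no PKA protein present so any polarization rise reflects compound interference; 0% = tracer peptide mix alone and 100% = mix with added PKA catalytic subunit; higher means stronger polarization artifact and likely false positive in parent screen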
PKA-R1A confirm = activators of PKA-R1A holoenzyme, confirmation, biochemical, fluorescence polarization, Cy5-IP20, triplicate; shares compounds with PKA-R1A act; PKA-R1A holoenzyme dissociation; activation, % at 11.4 µM; hit rate 9% among 280; AID 504800, 2011;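 active = mean activation over replicate wells exceeds the adjusted hit threshold taken from the earlier primary screen, cut at about 20% in these data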;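 note: 0% = holoenzyme mix with DMSO only and 100% = cGMP-activated control wells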
Target sequence (P00514 whole entry, looked up): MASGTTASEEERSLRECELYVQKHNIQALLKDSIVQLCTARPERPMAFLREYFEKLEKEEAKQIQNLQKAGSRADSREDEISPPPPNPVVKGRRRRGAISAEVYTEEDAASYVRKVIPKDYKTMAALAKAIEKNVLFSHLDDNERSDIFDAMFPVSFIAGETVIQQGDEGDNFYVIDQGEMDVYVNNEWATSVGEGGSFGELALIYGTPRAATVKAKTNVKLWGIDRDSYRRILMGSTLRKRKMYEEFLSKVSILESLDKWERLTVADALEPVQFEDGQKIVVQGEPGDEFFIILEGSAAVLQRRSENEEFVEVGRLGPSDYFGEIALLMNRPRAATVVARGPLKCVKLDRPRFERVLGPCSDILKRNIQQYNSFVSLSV
MsrA act confirm = bovine MsrA activators, retest, confirmation, biochemical, absorbance, HTS. shares compounds with bovine MsrA act. purified bovine MsrA, absorbance read-out. activation, % at 10.6 µM. hit rate 12% among 1,000; in the data active = activation above about 4%;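 note: enzyme coupled to thioredoxin and thioredoxin reductase with NADPH; 0% = vehicle wells and 100% = reference activator wells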
Starred values were filed as active, the others as inactive; · = no result given.

SMILES | MsrA inhibitor | IMP-1 inh | PKA-R2B act | VIM-2 inhibitor | bovine MsrA act | PKA-R1A act | R1A FP artifact | PKA-R1A confirm | others
COc1cc(-c2[nH]ncc2CN2CCCC2c2nonc2C)cc(OC)c1OC (stereo unspecified) | -1 | -2 | 3 | -2 | -4 | -5 | · | ·
O=C(Nc1cccc(Cl)c1)Nc1nnc(-c2ccncc2)s1 | 1 | -5 | 7 | -3 | -5 | 22* | 26* | 26*
COc1ccccc1-c1csc(NC(=O)c2cc(-c3cccs3)nc3ccccc23)n1 | 3 | -4 | -8 | -5 | -4 | 23* | -1 | 3
CCOC(=O)[C@]12CCCC=C1N(Cc1ccccc1)C(=O)[C@H](CC(=O)N1CCN(C(=O)c3ccco3)CC1)C2 | 0 | · | · | · | · | · | · | ·
COc1ccc(-c2cc(CCC(=O)N3CCN(c4cc(C)ccc4C)CC3)on2)cc1 | 1 | · | -2 | · | -6 | -2 | · | ·
COc1ccc(NC(=O)Cn2nnc(-c3ccccc3NC(=O)c3ccco3)n2)cc1 | 0 | -4 | 8 | -2 | -1 | 20* | 2 | 6
CCNc1cccc2c1C(=O)N(C)C2=O | 0 | 1 | -1 | 1 | 3 | 8 | · | ·
CCCCN(Cc1ccco1)C(=O)c1cc2c(=O)[nH]c3ccc(C)cc3c2s1 | 2 | -4 | 8 | 7 | 0 | -3 | · | ·
Cc1cc2c(cc1C)-n1nnnc1C(N1CCN(c3ccccc3F)CC1)C(=O)N2 (stereo unspecified) | -1 | · | · | · | · | · | · | ·
O=C(CSCc1ccccc1)N1CCN(c2ccccc2)CC1 | -1 | -4 | 0 | -2 | -3 | 19* | 1 | 2
COc1ccccc1-c1c(C)c(C)nc(N)c1C#N | 2 | -2 | -2 | -2 | -2 | -2 | · | ·
[O-][n+]1ccccc1SCc1ccccc1 | 1 | · | 3 | · | -1 | 19* | 2 | 3
C[C@@H]1CN([C@H](C)CO)C(=O)CCCn2nncc2CO[C@H]1CN(C)C(=O)Nc1ccc2c(c1)OCCO2 | 1 | · | · | · | · | · | · | ·
CC(=O)N1CCN(CC(=O)Nc2ccccc2C(=O)Nc2ccccc2)CC1 | -1 | · | 6 | · | -2 | -5 | · | ·
Cc1ccc(NC2=C(Cl)C(=O)c3ccccc3C2=O)cc1 | 2 | -4 | -9 | -2 | -2 | -6 | · | ·
Cc1cccc(NC(=O)CSc2nc3nc4c(cc3c(=O)n2-c2ccccc2)CCCC4)c1 | -1 | -2 | -11 | -1 | -7 | -6 | · | ·
O=C(O)CN1C(=O)/C(=C\c2cc(Br)ccc2OCc2ccc([N+](=O)[O-])cc2)SC1=S | 2 | 0 | 1 | 2 | -4 | 25* | 1 | 1
O=C(O)c1ccc2cccnc2n1 | 1 | -1 | 2 | -1 | -2 | 20* | 5 | 2
COc1ccccc1CNC(=O)C(C)NS(=O)(=O)c1ccccc1 (stereo unspecified) | 0 | -3 | 5 | -3 | 1 | 19* | 1 | 0
Nc1nc(=S)ss1 | 1 | · | -7 | · | 38* | -4 | · | · | MsrA act confirm=28*
COc1cc2c(cc1OC)CN(C(=O)C(CCSC)NS(=O)(=O)c1ccc(C)cc1)CC2 (stereo unspecified) | 1 | -2 | -10 | -1 | -2 | 20* | -1 | -2
O=S1(=O)N[C@@H](Cc2ccccc2)COc2cc(N3CCOCC3)ccc21 | 0 | · | · | · | · | · | · | ·
COc1ccccc1N=Nc1c(C)n[nH]c1C | 4.6* | -3 | -5 | -1 | -3 | 19* | -1 | 1
O=C(NCc1ccccc1)c1cccc(NC(=O)c2ccco2)c1 | 1 | 0 | 5 | -1 | -2 | 22* | 10 | 7
Cc1ccc(NC(=O)C2CC(=O)n3c(nc4ccccc43)N2)cc1C (stereo unspecified) | 0 | -1 | -6 | -2 | -7 | 19* | 2 | 5
SMILES | MsrA inhibitor | IMP-1 inh | PKA-R2B act | VIM-2 inhibitor | bovine MsrA act | PKA-R1A act | R1A FP artifact | PKA-R1A confirm | others
CCCCCCCCN1C(=O)[C@@H](CC(=O)NCc2ccc(OC)c(OC)c2)C[C@@]2(C(=O)OC)C1=C[C@H](C(C)(C)C)O[C@@H]2C | 0 | · | · | · | · | · | · | ·
O=C(Nc1ccc(N2CCN(c3ccc(O)cc3)CC2)cc1)Oc1ccccc1 | 0 | -3 | 16 | 5 | -5 | 20* | 15 | 17
Cc1ccccc1C(=O)NNC(=S)NC(=O)COc1ccccc1 | 0 | -2 | 7 | -5 | 13* | -2 | · | · | MsrA act confirm=0
CCCCc1ccc(S(=O)(=O)NC(=O)C2(C)CCN2C(=O)C/C=C/c2ccccc2)cc1 (stereo unspecified) | 0 | · | · | · | -4 | · | · | ·
CC1C(=O)N(Cc2cn(CCC3OCCO3)nn2)CCS(=O)(=O)N1Cc1ccc(-c2ccc(F)cc2)cc1 (stereo unspecified) | 0 | · | -13 | · | -3 | 20* | 2 | 2
O=[N+]([O-])c1ccc(C2CCCC/C2=N/OCc2ccc(F)cc2)c([N+](=O)[O-])c1 (stereo unspecified) | 3 | -1 | -18 | -1 | -2 | -7 | · | ·
CCOC(=O)c1cc(C)sc1NC(=O)c1ccc(Cl)s1 | 0 | -4 | 0 | -3 | -6 | 20* | 1 | -2
COc1ccc(C)cc1NC(=O)CSc1nnc(CC(=O)Nc2cccc(C(F)(F)F)c2)n1C | 1 | -2 | -5 | -2 | -7 | 23* | 5 | -1
c1ccc(SSc2ccccn2)nc1 | · | · | -6 | · | 11* | 5 | · | · | MsrA act confirm=7.5*
CCN(CC)CCOC(=O)C(Cc1ccco1)Cc1cccc2ccccc12 (stereo unspecified) | -1 | · | -3 | · | -1 | 24* | 1 | 0
CC(CC(=O)N(C)CC(=O)Nc1ccc(N2CCOCC2)cc1)c1ccccc1 (stereo unspecified) | 1 | · | -4 | · | -4 | -4 | · | ·
CCN1CCc2c(sc(NC(=O)c3ccc(S(=O)(=O)N4CCOCC4)cc3)c2C(N)=O)C1 | 2 | -2 | -9 | 3 | 1 | -5 | · | ·
CCOc1ccc(-c2nnc3n2N=C(c2ccc(OC)cc2)CS3)cc1 | 2 | -6 | -5 | -3 | -6 | 20* | -1 | 1
